Source: ChEMBL document CHEMBL3616441, “Discovery of a Selective and CNS Penetrant Negative Allosteric Modulator of Metabotropic Glutamate Receptor Subtype 3 with Antidepressant and Anxiolytic Activity in Rodents” (J Med Chem, 2015)
Activity calls are given as the source filed them. The calls are words filed in the database; no cut-off is given here.

Experiments:
[1] = molecular target: Metabotropic glutamate receptor 5 (Rattus norvegicus) (UniProt P31424); assay: Modulation of rat mGlu5 receptor assessed as assessed as calcium mobilization at 30 uM by cell based fluorescence assay; format: functional
Chain of Metabotropic glutamate receptor 5 (Rattus norvegicus) (P31424 21-1203 limits assumed): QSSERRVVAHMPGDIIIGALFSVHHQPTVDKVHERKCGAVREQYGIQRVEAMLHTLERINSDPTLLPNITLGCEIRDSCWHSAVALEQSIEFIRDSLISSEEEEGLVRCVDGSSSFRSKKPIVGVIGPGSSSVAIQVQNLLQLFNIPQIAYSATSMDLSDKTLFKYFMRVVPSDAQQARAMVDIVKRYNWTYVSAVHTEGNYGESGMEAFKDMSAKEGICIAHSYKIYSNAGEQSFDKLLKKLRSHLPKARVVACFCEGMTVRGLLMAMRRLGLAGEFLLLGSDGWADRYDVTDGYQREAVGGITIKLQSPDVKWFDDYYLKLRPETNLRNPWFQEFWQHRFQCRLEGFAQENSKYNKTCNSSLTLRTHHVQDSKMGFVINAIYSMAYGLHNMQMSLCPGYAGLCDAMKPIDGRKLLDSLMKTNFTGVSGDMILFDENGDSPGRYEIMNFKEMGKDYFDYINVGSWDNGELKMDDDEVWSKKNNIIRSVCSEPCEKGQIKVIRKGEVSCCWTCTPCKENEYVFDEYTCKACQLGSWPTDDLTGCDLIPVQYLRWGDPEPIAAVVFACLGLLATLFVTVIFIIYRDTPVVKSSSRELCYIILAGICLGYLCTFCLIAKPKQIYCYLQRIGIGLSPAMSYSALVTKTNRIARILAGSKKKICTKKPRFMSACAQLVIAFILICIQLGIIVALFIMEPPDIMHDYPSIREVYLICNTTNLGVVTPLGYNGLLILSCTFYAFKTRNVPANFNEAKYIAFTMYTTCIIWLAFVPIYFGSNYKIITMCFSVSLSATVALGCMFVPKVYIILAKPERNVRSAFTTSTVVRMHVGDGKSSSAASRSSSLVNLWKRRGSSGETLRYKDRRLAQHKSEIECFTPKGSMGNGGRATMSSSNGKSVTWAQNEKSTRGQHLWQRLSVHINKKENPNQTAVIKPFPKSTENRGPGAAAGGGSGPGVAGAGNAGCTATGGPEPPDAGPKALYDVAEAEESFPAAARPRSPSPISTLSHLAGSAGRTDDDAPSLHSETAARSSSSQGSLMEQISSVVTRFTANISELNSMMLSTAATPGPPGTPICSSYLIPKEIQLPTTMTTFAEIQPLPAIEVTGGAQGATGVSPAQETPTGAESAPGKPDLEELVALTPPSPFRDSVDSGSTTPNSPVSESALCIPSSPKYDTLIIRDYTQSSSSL

[2] = molecular target: Metabotropic glutamate receptor 3 (Rattus norvegicus, UniProt P31422); assay: Negative allosteric modulation of rat mGlu3 receptor assessed as calcium mobilization by cell based fluorescence assay; format: functional
Chain of Metabotropic glutamate receptor 3 (P31422 whole entry): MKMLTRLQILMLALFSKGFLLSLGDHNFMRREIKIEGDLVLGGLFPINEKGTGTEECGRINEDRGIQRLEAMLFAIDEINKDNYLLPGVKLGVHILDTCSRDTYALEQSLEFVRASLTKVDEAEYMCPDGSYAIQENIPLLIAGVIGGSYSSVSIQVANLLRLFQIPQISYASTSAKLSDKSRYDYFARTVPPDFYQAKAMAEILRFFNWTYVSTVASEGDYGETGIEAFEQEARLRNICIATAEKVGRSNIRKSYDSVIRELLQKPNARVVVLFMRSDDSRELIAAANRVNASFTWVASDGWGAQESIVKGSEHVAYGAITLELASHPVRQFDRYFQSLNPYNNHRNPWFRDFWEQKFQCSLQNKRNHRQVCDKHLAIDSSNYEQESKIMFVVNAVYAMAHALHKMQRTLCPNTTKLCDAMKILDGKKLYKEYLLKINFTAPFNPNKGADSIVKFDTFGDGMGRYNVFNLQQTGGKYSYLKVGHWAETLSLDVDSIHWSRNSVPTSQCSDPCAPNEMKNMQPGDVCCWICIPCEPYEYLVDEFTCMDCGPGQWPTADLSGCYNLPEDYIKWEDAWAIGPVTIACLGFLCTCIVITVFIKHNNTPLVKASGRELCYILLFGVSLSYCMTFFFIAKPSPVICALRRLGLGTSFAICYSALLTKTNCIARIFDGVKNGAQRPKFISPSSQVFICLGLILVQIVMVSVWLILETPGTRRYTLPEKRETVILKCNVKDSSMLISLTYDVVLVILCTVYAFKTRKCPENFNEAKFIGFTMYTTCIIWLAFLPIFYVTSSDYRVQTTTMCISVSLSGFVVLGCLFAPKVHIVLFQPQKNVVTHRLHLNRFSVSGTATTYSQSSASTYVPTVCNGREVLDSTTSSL
Outline: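 Cell line stably expressing rat mGlu3 with the promiscuous G-protein Gα15. Calcium mobilization with fluorescence read-out, inhibition of the glutamate response. Full concentration-response curves, top concentration 30 μM. % Glu Max is the response with 30 μM test compound as a percentage of the maximal response to 100 μM glutamate. Values averaged over n-3.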

[3] = molecular target: Metabotropic glutamate receptor 5 (Rattus norvegicus, UniProt P31424); assay: Modulation of rat mGlu5 receptor assessed as calcium mobilization by cell based fluorescence assay; format: functional
Chain of Metabotropic glutamate receptor 5 (P31424 whole entry): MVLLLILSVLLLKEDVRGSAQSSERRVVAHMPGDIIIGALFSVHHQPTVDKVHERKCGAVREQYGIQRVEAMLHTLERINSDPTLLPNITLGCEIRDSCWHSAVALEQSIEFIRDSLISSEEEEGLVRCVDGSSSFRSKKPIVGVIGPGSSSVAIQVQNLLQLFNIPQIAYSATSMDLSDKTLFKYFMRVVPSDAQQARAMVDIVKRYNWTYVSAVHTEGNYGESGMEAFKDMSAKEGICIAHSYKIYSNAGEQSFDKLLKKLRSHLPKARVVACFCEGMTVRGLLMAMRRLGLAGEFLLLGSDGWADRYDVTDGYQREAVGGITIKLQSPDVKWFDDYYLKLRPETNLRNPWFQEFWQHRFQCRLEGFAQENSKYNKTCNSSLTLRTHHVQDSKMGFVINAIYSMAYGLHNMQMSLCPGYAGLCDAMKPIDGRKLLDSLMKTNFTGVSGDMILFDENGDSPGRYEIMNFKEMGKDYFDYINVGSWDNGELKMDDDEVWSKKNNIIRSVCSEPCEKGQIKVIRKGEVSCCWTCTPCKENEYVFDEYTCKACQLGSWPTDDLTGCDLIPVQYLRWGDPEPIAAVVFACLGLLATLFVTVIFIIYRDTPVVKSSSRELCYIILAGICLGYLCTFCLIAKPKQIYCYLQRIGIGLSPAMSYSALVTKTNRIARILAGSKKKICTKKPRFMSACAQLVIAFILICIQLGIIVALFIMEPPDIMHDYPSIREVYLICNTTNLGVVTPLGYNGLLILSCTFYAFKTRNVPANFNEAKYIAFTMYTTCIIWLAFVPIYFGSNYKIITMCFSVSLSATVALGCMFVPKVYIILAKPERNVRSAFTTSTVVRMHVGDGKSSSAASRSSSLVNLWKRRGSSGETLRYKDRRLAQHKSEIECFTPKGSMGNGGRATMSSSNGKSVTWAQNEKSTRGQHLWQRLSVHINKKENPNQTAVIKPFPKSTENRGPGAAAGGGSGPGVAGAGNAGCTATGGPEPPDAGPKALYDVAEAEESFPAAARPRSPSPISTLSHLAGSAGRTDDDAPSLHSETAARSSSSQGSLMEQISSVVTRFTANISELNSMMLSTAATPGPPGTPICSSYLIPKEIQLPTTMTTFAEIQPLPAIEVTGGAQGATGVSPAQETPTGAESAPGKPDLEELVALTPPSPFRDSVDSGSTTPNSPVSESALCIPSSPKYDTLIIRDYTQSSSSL
Outline: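 Calcium mobilization assay with fluorescence read-out in cells expressing mGlu5; full concentration-response curves; % Glu Max is the amplitude of response with 30 μM test compound as a percentage of the maximal response to 100 μM glutamate; values averaged over n-3.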

[4] = molecular target: Metabotropic glutamate receptor 5 (Rattus norvegicus) (UniProt P31424); assay: Positive allosteric modulation of rat mGlu5 receptor assessed as calcium mobilization by cell based fluorescence assay; format: functional
[5] = molecular target: Metabotropic glutamate receptor 3 (Rattus norvegicus) (UniProt P31422); assay: Negative allosteric modulation of rat mGlu3 receptor assessed as amplitude response at 30 uM relative to glutamate
Chain of Metabotropic glutamate receptor 3 (Rattus norvegicus) (P31422 23-879 limits assumed): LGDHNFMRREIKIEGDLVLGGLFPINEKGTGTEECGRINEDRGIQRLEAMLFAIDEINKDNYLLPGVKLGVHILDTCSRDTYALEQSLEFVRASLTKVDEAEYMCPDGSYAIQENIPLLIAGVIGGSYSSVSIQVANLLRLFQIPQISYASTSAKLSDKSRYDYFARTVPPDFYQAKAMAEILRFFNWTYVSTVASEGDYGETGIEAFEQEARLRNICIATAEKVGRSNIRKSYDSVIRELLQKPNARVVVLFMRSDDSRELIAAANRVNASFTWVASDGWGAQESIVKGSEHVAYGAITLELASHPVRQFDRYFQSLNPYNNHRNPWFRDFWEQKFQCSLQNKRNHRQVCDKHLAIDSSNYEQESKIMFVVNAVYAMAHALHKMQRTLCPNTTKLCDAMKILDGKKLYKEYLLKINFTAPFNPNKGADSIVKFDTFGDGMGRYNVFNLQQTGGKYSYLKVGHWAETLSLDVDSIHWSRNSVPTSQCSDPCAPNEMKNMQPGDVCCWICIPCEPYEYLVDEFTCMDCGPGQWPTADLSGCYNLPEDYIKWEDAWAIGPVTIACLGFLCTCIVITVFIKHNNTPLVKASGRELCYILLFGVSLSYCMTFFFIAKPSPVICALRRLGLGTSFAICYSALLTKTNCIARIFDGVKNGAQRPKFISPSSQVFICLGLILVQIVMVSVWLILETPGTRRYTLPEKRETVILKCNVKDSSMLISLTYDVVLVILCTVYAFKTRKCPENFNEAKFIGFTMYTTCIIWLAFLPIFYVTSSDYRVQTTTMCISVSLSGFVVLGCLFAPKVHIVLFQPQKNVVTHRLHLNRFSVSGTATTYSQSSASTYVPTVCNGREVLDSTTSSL
Outline: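 Calcium mobilization in cell line stably expressing rat mGlu3 with promiscuous Gα15; fluorescence read-out; amplitude of glutamate response with 30 μM test compound expressed as percentage of maximal response (100 μM glutamate); average of n = 3.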

[6] = molecular target: Metabotropic glutamate receptor 5 (Rattus norvegicus) (UniProt P31424); assay: Negative allosteric modulation of rat mGlu5 receptor assessed as calcium mobilization by cell based fluorescence assay; format: functional

Structure (SMILES)	Activity [1] [%]	IC50 [2] [nM]	EC50 [3] [nM]	Activity [4]	Activity [5] [%]	Activity [6]
C[C@@H]1CN(c2c(F)cccc2F)C(=O)c2cc(COc3ccc(Cl)cn3)nn21	40.3	225	1420	Active	2.06	
COc1cccc(OCc2cc3n(n2)[C@H](C)CN(c2ccc(F)cc2)C3=O)n1	31.2	1590	> 10000	Active	1.94	
COc1ccc(N2C[C@@H](C)n3nc(COc4ccc(Cl)cn4)cc3C2=O)cc1	59.4	439	4330	Active	2.07	
C[C@@H]1CN(c2ccc(F)cc2)C(=O)c2cc(COc3ncccc3F)nn21	78.5	1100	4300	Active	2.22	
COc1ccnc(OCc2cc3n(n2)[C@H](C)CN(c2ccc(F)cc2)C3=O)c1	54.7	3690	> 10000		-0.18	Active
C[C@@H]1CN(c2ccc(Cl)cc2)C(=O)c2cc(COc3ccc(Cl)cn3)nn21	51.2	1230	3310	Active	0.94	
C[C@@H]1CN(c2ncccc2C#N)C(=O)c2cc(COc3ccc(Cl)cn3)nn21		677	> 30000		1.35	
C[C@@H]1CN(c2cc(F)cc(F)c2)C(=O)c2cc(COc3ccc(Cl)cn3)nn21	33.1	420	> 10000	Active	2.18	
C[C@@H]1CN(c2ccc(Cl)cc2)C(=O)c2cc(COc3ccc(F)cn3)nn21	51.6	197	364	Active	2.17	
C[C@@H]1CN(c2ccc(F)cc2)C(=O)c2cc(COc3ccccc3F)nn21	89.3	530	195	Active	2.9	
CCc1ccc(OCc2cc3n(n2)[C@H](C)CN(c2ccc(F)cc2)C3=O)cc1	50.8	830	3210	Active	2.29	
C[C@@H]1CN(c2ccc(C#N)cc2)C(=O)c2cc(COc3ccc(Cl)cn3)nn21	23.1	539	3320	Active	1.84	
C[C@@H]1CN(c2ccc(F)nc2)C(=O)c2cc(COc3ccc(Cl)cn3)nn21	30.6	408	> 10000	Active	1.45	
C[C@@H]1CN(c2ncccc2F)C(=O)c2cc(COc3ccc(Cl)cn3)nn21	32.4	362	> 10000	Active	1.64	
COc1cccc(N2C[C@@H](C)n3nc(COc4ccc(Cl)cn4)cc3C2=O)c1	78	313	5070	Active	2	
C[C@@H]1CN(c2ccccc2C#N)C(=O)c2cc(COc3ccc(Cl)cn3)nn21	38.1	429	4970	Active	1.64	
Cc1ccccc1N1C[C@@H](C)n2nc(COc3ccc(Cl)cn3)cc2C1=O	80.7	571	2280	Active	1.95	
C[C@@H]1CN(c2ccc(F)cc2)C(=O)c2cc(COc3ccc(C(F)(F)F)cc3)nn21		1850	> 30000		4.13	
C[C@@H]1CN(c2cccc(Cl)c2)C(=O)c2cc(COc3ccc(Cl)cn3)nn21	65.8	558	2870	Active	1.63	
C[C@@H]1CN(c2ccccc2F)C(=O)c2cc(COc3ccc(Cl)cn3)nn21	57.3	226	3240	Active	1.74	
C[C@@H]1CN(c2ccc(F)cc2)C(=O)c2cc(COc3cccc(F)c3)nn21	86.1	773	73	Active	1.19	
C[C@@H]1CN(c2ccc(F)cn2)C(=O)c2cc(COc3ccc(Cl)cn3)nn21	47.9	260	> 10000	Active	2.44	
COc1cccnc1OCc1cc2n(n1)[C@H](C)CN(c1ccc(F)cc1)C2=O		6760	> 30000		-1.14	

Structure (SMILES)	Activity [1] [%]	IC50 [2] [nM]	EC50 [3] [nM]	Activity [4]	Activity [5] [%]	Activity [6]
Cc1ccc(N2C[C@@H](C)n3nc(COc4ccc(Cl)cn4)cc3C2=O)cc1	70.8	410	> 10000	Active	1.39	
C[C@@H]1CN(c2ccc(F)cc2F)C(=O)c2cc(COc3ccc(Cl)cn3)nn21	70.8	280	2580	Active	1.34	
Cc1ccc(OCc2cc3n(n2)[C@H](C)CN(c2ccc(F)cc2)C3=O)cc1	92.5	1190	1080	Active	1.72	
C[C@@H]1CN(c2ccncc2)C(=O)c2cc(COc3ccc(F)cn3)nn21		881	> 30000		0.77	
C[C@@H]1CN(c2cccc(C#N)c2)C(=O)c2cc(COc3ccc(Cl)cn3)nn21	32.2	825	> 10000	Active	1.75	
COc1cccc(OCc2cc3n(n2)[C@H](C)CN(c2ccc(F)cc2)C3=O)c1	32.4	1290	1840	Active	1.78	
COc1ccc(N2C[C@@H](C)n3nc(COc4ccc(F)cn4)cc3C2=O)cc1	32.3	320	1380	Active	1.23	
C[C@@H]1CN(c2ccc(F)cc2)C(=O)c2cc(COc3ccc(Cl)cc3)nn21	81.8	1170	604	Active	1.86	
Cc1ccccc1OCc1cc2n(n1)[C@H](C)CN(c1ccc(F)cc1)C2=O	83.7	721	1500	Active	1.56	
C[C@@H]1CN(c2ccc(F)cc2)C(=O)c2cc(COc3ccccc3)nn21	87.7	267	46	Active	2.21	
C[C@@H]1CN(c2ccc(F)cc2)C(=O)c2cc(COc3ncccc3C(F)(F)F)nn21		2940	> 30000		2.11	
C[C@@H]1CN(c2cccc(F)c2)C(=O)c2cc(COc3ccc(Cl)cn3)nn21	63.5	206	5970	Active	1.38	
C[C@@H]1CN(c2ccc(F)cc2)C(=O)c2cc(COc3ccc(C#N)cc3)nn21	38.6	784	1940	Active	2.53	
Cc1cccc(N2C[C@@H](C)n3nc(COc4ccc(Cl)cn4)cc3C2=O)c1	69.9	392	3600	Active	1.71	
C[C@@H]1CN(c2cccc(F)c2F)C(=O)c2cc(COc3ccc(Cl)cn3)nn21	36.1	852	6680	Active	0.33	
COc1ccccc1OCc1cc2n(n1)[C@H](C)CN(c1ccc(F)cc1)C2=O	63.7	2540	> 10000	Active	2.32	
C[C@@H]1CN(c2cc(F)ccc2C#N)C(=O)c2cc(COc3ccc(Cl)cn3)nn21		529	> 30000		1.55	
C[C@@H]1CN(c2ccc(F)cc2)C(=O)c2cc(COc3ccccc3Cl)nn21	84.4	532	419	Active	1.63	
C[C@@H]1CN(c2ccc(F)cc2)C(=O)c2cc(COc3cccc(C(F)(F)F)n3)nn21		2360	> 30000		2.06	
C[C@@H]1CN(c2ccc(F)cc2)C(=O)c2cc(COc3ccc(OC(F)(F)F)cc3)nn21		4070	> 30000		2.66	
C[C@@H]1CN(c2ccc(F)cc2)C(=O)c2cc(COc3ccc(F)cc3F)nn21	82.3	417	307	Active	1.7	
C[C@@H]1CN(c2ccccc2Cl)C(=O)c2cc(COc3ccc(Cl)cn3)nn21	51	328	5450	Active	1.87	
COc1ccc(OCc2cc3n(n2)[C@H](C)CN(c2ccc(F)cc2)C3=O)cc1	40.2	1040	1340	Active	1.76	
